Measured values as given in ChEMBL document CHEMBL1121595, “Fluoroprostaglandins: synthesis and biological evaluation of the methyl esters of (+)-12-fluoro-, (-)-ent-12-fluoro-, (+)-15-epi-fluoro-, and (-)-ent-15 epi-12-fluoroprostaglandin F2 alpha” (1980).

Legend:
[1] = test system: Cricetinae gen. sp.; assay: The compound was evaluated for the hamster uterine contraction.; assay type: functional, Cricetulus griseus
[2] = test system: Cricetinae gen. sp.; assay: The compound was evaluated for the antifertility activity in hamster.; assay type: functional
Procedure, shortened: (§1)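 Pregnant hamsters (80–90 g), ten per compound, mated one male per female. A single subcutaneous dose in ethanol was given on day 5 of pregnancy. The minimum effective dose is the lowest dose per hamster per day that leaves no pregnancies in the group of ten. Relative potency was derived by comparing this dose with that of natural PGF2α.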

[3] = test system: Gerbillinae; assay: The compound was evaluated for the gerbil colon contraction.; assay type: functional
[4] = test system: Cricetinae gen. sp.; assay: The compound was evaluated for the antifertility activity in hamster; no activity observed at 50 ug; assay type: functional, organism-based; conditions: Cricetulus griseus; procedure, shortened: as §1

| SMILES | relative potency [1] | relative potency [2] | relative potency [3] | MED [4] |
| --- | --- | --- | --- | --- |
| CCCCC[C@H](O)/C=C/[C@@]1(F)[C@H](O)C[C@H](O)[C@@H]1C/C=C\CCCC(=O)OC | 0.28 | 12.5 | 0.001 | – |
| CCCCC[C@H](O)/C=C/[C@@]1(F)[C@H](O)C[C@H](O)[C@@H]1C/C=C\CCCC(=O)O | 0.65 | 25 | 0.23 | – |
| CCCCC[C@@H](O)/C=C/[C@@]1(F)[C@H](O)C[C@H](O)[C@@H]1C/C=C\CCCC(=O)OC | 0.022 | 1 | 0.011 | – |
| CCCCC[C@H](O)/C=C/[C@@]1(F)[C@H](C/C=C\CCCC(=O)OC)[C@H](O)C[C@@H]1O | 0.0002 | – | 0.0002 | No activity observed at 50 ug |
| CCCCC[C@@H](O)/C=C/[C@@]1(F)[C@H](C/C=C\CCCC(=O)OC)[C@H](O)C[C@@H]1O | 0.004 | 0.17 | 0.001 | – |
